Activity calls are given as the source filed them. The rule behind the calls is not given here.
Tests used:
L6 = test: Stimulation of [3H]2-deoxyglucose uptake in rat L6 cells at 10 uM incubated for 16 hrs by scintillation counting method; type: functional, cell-based
In short: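 L6 myotubes incubated with the compound […]; insulin at 100 nM for 20 min served as the positive control. Uptake of ³H-2-deoxyglucose measured and expressed as fold stimulation relative to the control condition.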

Mus musculus [1] = test: Antihyperglycemic activity in db/db mouse assessed as reduction in blood glucose level at 10 mg/kg, po qd and measured on day 4 by oral glucose tolerance test; type: functional, organism-based
In short: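 Type 2 diabetic db/db mice dosed orally once a day for 15 days at 3, 10 or 30 mg/kg, with pioglitazone at 10 mg/kg as standard. Blood glucose measured daily and profile compared with vehicle-treated animals. Mean % change in 5 animals per group.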

Mus musculus [2] = test: Antihyperglycemic activity in db/db mouse assessed as improvement on glucose tolerance by measuring blood glucose AUC level at 10 mg/kg, po qd for 10 days by oral glucose tolerance test; type: functional
In short: (§1)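 db/db mice dosed orally once daily for 15 consecutive days at 3, 10 or 30 mg/kg, with vehicle controls and pioglitazone at 10 mg/kg. Oral glucose tolerance tests on day 10 and day 15. Overall improvement in glucose tolerance calculated against vehicle control. Mean % change in 5 animals per group.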

Mus musculus [3] = test: Antihyperglycemic activity in db/db mouse assessed as reduction in fasting blood glucose level at 10 mg/kg, po qd for 15 days; type: functional; parameters: scale not given: the % may be the effect or the level left
In short: (§2)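 db/db mice given 3, 10 or 30 mg/kg orally once a day for 15 consecutive days, alongside vehicle controls. Serum triglyceride, total cholesterol, HDL-C and insulin measured, along with fasting blood glucose. Expressed as mean % change in 5 animals per group versus control.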

Mus musculus [4] = test: Antihyperglycemic activity in db/db mouse assessed as reduction in insulin level at 10 mg/kg, po qd for 15 days; type: functional; parameters: scale not given: the % may be the effect or the level left; in short: as §2
Mus musculus [5] = test: Antihyperglycemic activity in db/db mouse assessed as reduction in triglyceride level at 10 mg/kg, po qd for 15 days; type: functional; parameters: scale not given: the % may be the effect or the level left; in short: as §2
Mus musculus [6] = test: Antihyperglycemic activity in db/db mouse assessed as increase in HDL-C level at 10 mg/kg, po qd for 15 days; type: functional; in short: as §2
Mus musculus [7] = test: Antihyperglycemic activity in db/db mouse assessed as improvement on glucose tolerance by measuring blood glucose AUC level at 10 mg/kg, po qd for 15 days by oral glucose tolerance test; type: functional; in short: as §1
Mus musculus [8] = test: Antihyperglycemic activity in db/db mouse assessed as reduction in cholesterol level at 10 mg/kg, po qd for 15 days; type: functional; parameters: scale not given: the % may be the effect or the level left; in short: as §2
HepG2 = test: Stimulation of [3H]2-deoxyglucose uptake in human HepG2 cells at 10 uM incubated for 16 hrs by scintillation counting method; type: functional, cell-based

## COC(=O)c1c(S(C)(=O)=O)cc(-c2ccc(C)cc2)c2c1-c1cn(-c3ccccc3)nc1CC2
L6
  Activity: inactive

## CCc1ccc(CCOc2ccc(CC3SC(=O)NC3=O)cc2)nc1 (stereo not drawn) [PIOGLITAZONE]
Mus musculus [1]
  Activity: Active
Mus musculus [2]
  Activity: 34.8%
Mus musculus [3]
  Activity: 59.1%
Mus musculus [4]
  Activity: 58.1%
Mus musculus [5]
  Activity: 9.58%
Mus musculus [6]
  Activity: 23.9%
Mus musculus [7]
  Activity: 45.4%
Mus musculus [8]
  Activity: 15.1%

## COC(=O)c1c(SC)cc(-c2ccc(Br)cc2)c2c1-c1cn(-c3ccccc3)nc1CC2
L6
  Activity: inactive

## COC(=O)c1c(SC)cc(-c2cccs2)c2c1-c1cn(-c3ccccc3)nc1CC2
L6
  Activity: inactive

## COC(=O)c1c(SC)cc(-c2ccc(OC)cc2)c2c1-c1cn(-c3ccccc3)nc1CC2
L6
  Activity: inactive

## CN(C)C(=N)NC(=N)N
HepG2
  Activity: Active
